As a reminder, the logD is the decadic logarithm of the distribution of all forms, ionised or not, between an organic phase and buffer at a given pH. Lower therefore signals lower lipophilicity. For orientation: IC50 means the concentration needed to halve the response being measured. The bioavailability is the share of a dose that reaches the circulation, judged against a reference dose that is usually intravenous. A low value points to little systemic uptake.

Data set [1] deals with T1, Solute carrier organic anion transporter family member 1B1 (Homo sapiens, UniProt Q9Y6L6).
T1 sequence (Q9Y6L6 whole entry): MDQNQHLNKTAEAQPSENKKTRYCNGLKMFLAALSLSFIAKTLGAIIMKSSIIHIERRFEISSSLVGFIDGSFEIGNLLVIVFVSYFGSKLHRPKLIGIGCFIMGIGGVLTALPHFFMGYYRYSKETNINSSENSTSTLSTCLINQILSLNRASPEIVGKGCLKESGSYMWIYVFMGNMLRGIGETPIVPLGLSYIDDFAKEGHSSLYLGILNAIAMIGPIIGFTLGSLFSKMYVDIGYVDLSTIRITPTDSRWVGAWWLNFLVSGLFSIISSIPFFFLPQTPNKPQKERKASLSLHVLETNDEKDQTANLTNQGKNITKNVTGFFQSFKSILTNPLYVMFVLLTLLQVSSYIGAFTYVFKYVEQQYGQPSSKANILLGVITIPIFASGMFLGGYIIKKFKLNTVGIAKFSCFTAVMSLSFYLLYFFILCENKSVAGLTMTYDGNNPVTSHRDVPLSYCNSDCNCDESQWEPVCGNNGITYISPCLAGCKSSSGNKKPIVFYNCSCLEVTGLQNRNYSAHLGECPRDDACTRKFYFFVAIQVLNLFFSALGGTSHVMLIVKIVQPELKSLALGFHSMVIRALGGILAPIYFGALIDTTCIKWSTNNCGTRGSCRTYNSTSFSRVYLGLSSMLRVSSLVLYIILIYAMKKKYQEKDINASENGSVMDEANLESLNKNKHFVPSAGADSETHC
In words: Inhibition of OATP1B1 (unknown origin).

Data set [2] can be described thus: Lipophilicity, log D of the compound by HPLC analysis. Type of data set: physicochemical.
Data set [3] can be described thus: Unbound volume of distribution in C57BL/6 mouse. It counts as ADME. The conditions noted are these: in vivo.
Data set [4] can be described thus: Trough plasma concentration C57BL/6 mouse at 100 mg/kg. It counts as ADME, organism-based. To be noted: in vivo, read-out: Cmin. The method, boiled down: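 C57BL/6-Foxp3-GFP reporter mice were dosed at 30 and 100 mg/kg/day for up to 7 days, with exposure determined at 100 mg/kg. The unbound Cmax and trough values were derived from total plasma levels. Treg readout was bioluminescence imaging 10 min after 3 mg luciferin ip, reported as radiance in photons/s/cm²/steradian.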

The target of data set [5] is T2, Phosphatidylinositol 4,5-bisphosphate 3-kinase catalytic subunit delta isoform (Homo sapiens, UniProt O00329).
T2 sequence (O00329 whole entry): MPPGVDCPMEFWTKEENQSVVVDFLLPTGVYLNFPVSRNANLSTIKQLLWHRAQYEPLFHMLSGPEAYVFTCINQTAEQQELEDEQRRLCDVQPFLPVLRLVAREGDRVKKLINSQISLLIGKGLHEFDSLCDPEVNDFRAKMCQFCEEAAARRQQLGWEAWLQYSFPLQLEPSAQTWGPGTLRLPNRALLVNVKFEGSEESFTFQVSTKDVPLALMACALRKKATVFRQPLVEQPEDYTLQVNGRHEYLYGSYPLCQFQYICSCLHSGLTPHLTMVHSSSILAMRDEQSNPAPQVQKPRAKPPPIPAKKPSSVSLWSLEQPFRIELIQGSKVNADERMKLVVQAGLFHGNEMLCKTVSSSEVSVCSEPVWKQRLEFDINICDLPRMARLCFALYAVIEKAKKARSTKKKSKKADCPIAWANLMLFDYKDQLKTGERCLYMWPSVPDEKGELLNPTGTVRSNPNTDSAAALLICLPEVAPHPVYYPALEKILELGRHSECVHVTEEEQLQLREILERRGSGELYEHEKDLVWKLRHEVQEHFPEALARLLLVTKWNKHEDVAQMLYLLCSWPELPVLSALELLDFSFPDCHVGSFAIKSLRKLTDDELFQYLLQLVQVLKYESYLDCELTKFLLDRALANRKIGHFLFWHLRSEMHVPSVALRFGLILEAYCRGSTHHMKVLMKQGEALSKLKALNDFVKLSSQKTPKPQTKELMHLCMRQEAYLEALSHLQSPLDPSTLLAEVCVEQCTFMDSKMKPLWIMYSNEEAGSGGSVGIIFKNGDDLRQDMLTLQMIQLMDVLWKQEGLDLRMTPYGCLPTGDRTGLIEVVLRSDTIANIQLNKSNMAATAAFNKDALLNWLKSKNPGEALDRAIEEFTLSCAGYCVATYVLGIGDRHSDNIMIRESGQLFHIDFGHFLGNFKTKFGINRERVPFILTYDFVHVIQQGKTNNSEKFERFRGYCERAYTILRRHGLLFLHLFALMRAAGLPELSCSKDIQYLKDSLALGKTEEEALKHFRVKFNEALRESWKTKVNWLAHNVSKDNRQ
Nature of the data set: Inhibition of PI3Kdelta in human Ramos cells assessed as reduction in anti-IgM-antibody-induced phosphorylation of AKT at Ser473 residue preincubated for 20 mins followed by anti-IgM antibody stimulation and measured after 30 mins by alphascreen assay. It counts as cell-based. For orientation: Alpha assays give light when donor and acceptor beads are brought close together.

Data set [6] in a line: Inhibition of adenosine transporter in human HeLa cells assessed as reduction in [3H]adenosine uptake preincubated for 30 mins followed by [3H]adenosine addition and measured after 60 mins. It counts as cell-based.
Data set [7] concerns the target T2, Phosphatidylinositol 4,5-bisphosphate 3-kinase catalytic subunit delta isoform. In words: Inhibition of PI3Kdelta in human whole blood assessed as reduction in anti-CD79b antibody-induced CD69 expression preincubated for 60 mins followed by anti-CD79b antibody stimulation and measured after 3 hrs by FACS analysis. Type of data set: tissue-based.
The target in the next data set is Cytochrome P450 2C9 (Homo sapiens, UniProt P11712). In words: Inhibition of CYP2C9 (unknown origin). Type of data set: ADME.
Data set [8] in a line: Unbound Trough plasma concentration Brown Norway rat at 10 mg/kg, po. Type of data set: ADME, organism-based. To be noted: in vivo.
Data set [9] can be described thus: Oral bioavailability in C57BL/6 mouse. Type of data set: ADME, organism-based. To be noted: in vivo.
The next data set deals with T3, Cytochrome P450 2C8 (Homo sapiens, UniProt P10632).
T3 sequence (P10632 whole entry): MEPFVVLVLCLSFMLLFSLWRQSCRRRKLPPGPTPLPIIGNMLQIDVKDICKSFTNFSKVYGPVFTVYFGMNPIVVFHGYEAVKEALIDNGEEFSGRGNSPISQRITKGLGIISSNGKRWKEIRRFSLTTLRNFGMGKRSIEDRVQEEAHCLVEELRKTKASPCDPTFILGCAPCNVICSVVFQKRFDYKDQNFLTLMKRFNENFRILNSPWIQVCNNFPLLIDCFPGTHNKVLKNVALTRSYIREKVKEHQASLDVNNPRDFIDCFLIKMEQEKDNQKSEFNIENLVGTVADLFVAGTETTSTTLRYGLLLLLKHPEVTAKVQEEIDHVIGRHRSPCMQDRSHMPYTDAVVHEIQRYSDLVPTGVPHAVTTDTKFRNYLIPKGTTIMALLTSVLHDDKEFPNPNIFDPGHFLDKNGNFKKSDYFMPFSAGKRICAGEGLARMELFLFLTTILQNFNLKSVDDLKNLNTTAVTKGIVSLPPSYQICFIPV
Nature of the data set: Inhibition of CYP2C8 (unknown origin). It counts as ADME.

The nature of data set [10]: Trough plasma concentration Brown Norway rat at 30 mg/kg, po. The conditions noted are these: in vivo, read-out: Cmin. Type of data set: ADME, organism-based.

Sequence of Cytochrome P450 2C9 (P11712 whole entry): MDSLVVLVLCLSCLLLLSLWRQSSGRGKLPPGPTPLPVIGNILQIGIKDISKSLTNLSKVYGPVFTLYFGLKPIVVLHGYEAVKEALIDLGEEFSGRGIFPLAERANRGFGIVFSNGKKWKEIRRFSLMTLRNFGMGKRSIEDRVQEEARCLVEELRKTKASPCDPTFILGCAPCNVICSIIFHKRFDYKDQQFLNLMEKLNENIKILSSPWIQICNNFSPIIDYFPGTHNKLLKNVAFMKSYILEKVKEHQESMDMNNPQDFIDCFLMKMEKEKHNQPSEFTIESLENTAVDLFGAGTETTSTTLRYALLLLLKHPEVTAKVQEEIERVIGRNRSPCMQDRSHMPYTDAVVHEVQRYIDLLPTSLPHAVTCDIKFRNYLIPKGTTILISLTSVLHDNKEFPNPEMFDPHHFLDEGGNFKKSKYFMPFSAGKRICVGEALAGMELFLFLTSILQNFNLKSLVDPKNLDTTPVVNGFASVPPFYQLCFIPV

As to `CCn1c(-c2cnc(C)nc2)nc2c(N[C@H]3CCN(C(=O)C4CC4)C3)ncnc21`, the “inhibition (INH)” value in [1] is reported as “Not Active”. For the same compound, the logD in [2] worked out at 0.8. The Vdu in data set [3] amounted to 0.4 L/kg. The concentration turned out to be 110 nM in [4] and 103 nM in data set [10]. Further, the half-maximal inhibitory concentration (IC50) is 20 nM in [5]; 5000 nM in data set [6]; 65 nM in [7]; over 50000 nM against Cytochrome P450 2C9; over 50000 nM against Cytochrome P450 2C8. The compound also had a fCmin in data set [8] of 8 nM. This compound also came in with a bioavailability in data set [9] of 77%.

The values are drawn from ChEMBL document CHEMBL4834420, “Projected Dose Optimization of Amino- and Hydroxypyrrolidine Purine PI3Kδ Immunomodulators” (J Med Chem, 2021).
